In ChEMBL document CHEMBL1124478, “Cardiotonic agents. 5. Fragments from the heterocycle-phenyl-imidazole pharmacophore” (J Med Chem, 1989):

How the values were obtained:
[1] = Inhibition of crude canine cardiac c-AMP phosphodiesterase; parameters: species or system Canis lupus familiaris
Method in brief: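 Crude cAMP phosphodiesterase came from canine cardiac tissue homogenates. IC50 (μM) is the mean of at least three determinations, with ranges within ±10%. Where 50% inhibition was not reached at 100 μM, the percent inhibition at 100 μM drug was recorded instead.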

Mustela putorius furo [2] = organism: Mustela putorius furo; experiment: 20% increase in contractile force (CF) of ferret papillary muscle; format: functional, Muscle tissue
Method in brief: (§1)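 Isolated ferret papillary muscle in vitro. Value is the drug concentration (μM) giving a 20% rise in contractile force, the mean of at least two determinations, with ranges within ±10%. NR means that level was not reached at 100 μM. Responses were also tested with 1 μM propranolol and, for some compounds, 10 μM cimetidine.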

Mustela putorius furo [3] = organism: Mustela putorius furo; experiment: Increase in contractile force (CF) of ferret papillary muscle; NR = not reached at 100 uM; format: functional; conditions: Muscle tissue; method in brief: as §1
[4] = system: cAMP phosphodiesterase (Canis familiaris); experiment: Inhibition of crude canine cardiac c-AMP phosphodiesterase at 100 uM; conditions: Canis lupus familiaris

Cc1nc(O)c(C#N)c(NCCc2c[nH]cn2)n1
IC50 [1]: 4 µM | C20 (Mustela putorius furo [2]): 0.2 µM

CCc1[nH]c(O)nc1C(=O)OC
C20 (Mustela putorius furo [3]): Not reached | inhibition [4]: 10%

CC(=O)c1ccc(-n2ccnc2C)cc1
C20 (Mustela putorius furo [2]): 25 µM | inhibition [4]: 15%

CCc1[nH]c(O)nc1C(=O)NCCCn1ccnc1
C20 (Mustela putorius furo [3]): Not reached | inhibition [4]: 5%

CCc1[nH]c(O)nc1C(=O)c1ccc(-n2ccnc2C)cc1
C20 (Mustela putorius furo [2]): 0.7 µM

CCc1[nH]c(O)nc1C(=O)c1ccc(-n2ccnc2)cc1
IC50 [1]: 2 µM | C20 (Mustela putorius furo [2]): 0.05 µM

CCc1[nH]c(O)nc1C(=O)c1ccccc1
IC50 [1]: 54 µM | C20 (Mustela putorius furo [2]): 2 µM

Cc1nc(=O)c(C#N)c(NCc2cccnc2)[nH]1 [PELRINONE]
IC50 [1]: 4 µM | C20 (Mustela putorius furo [2]): 0.2 µM

CCc1[nH]c(O)nc1C(=O)NCCc1c[nH]cn1
C20 (Mustela putorius furo [2]): 10 µM | inhibition [4]: 25%

O=C1CCc2cc(-n3ccnc3)ccc2N1
IC50 [1]: 71 µM | C20 (Mustela putorius furo [2]): 1.6 µM

COc1ccc(C(=O)N2CCN(c3ccc4c(c3)CCC(=O)N4)CC2)cc1OC [VESNARINONE]
IC50 [1]: 32 µM | C20 (Mustela putorius furo [2]): 2.3 µM
